Reference: ChEMBL document CHEMBL1177753, “Cytotoxic bisbenzylisoquinoline alkaloids from the roots of Cyclea racemosa” (J Nat Prod, 2010)

Columns and labels:
Type in all cases: functional, cell-based
HCT-8 = assay: Cytotoxicity against human HCT8 cells after 3 days by MTT assay; conditions: HCT-8, 72 h
Procedure, shortened: (§1)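 Human tumor cells grown in RPMI-1640 with 5% fetal bovine serum. Freshly trypsinized cells seeded at 5000 cells per well in 96-well plates. Compounds added from DMSO-diluted stock. After three days of culture, attached cells stained with MTT, bound dye solubilized, absorbance read at 540 nm. IC50 taken as the concentration giving 50% growth inhibition, averaged from triplicate determinations.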

A2780 = assay: Cytotoxicity against human A2780 cells after 3 days by MTT assay; conditions: A2780, 72 h; procedure, shortened: as §1
Bel-7402 = assay: Cytotoxicity against human Bel7402 cells after 3 days by MTT assay; conditions: Bel-7402, 72 h; procedure, shortened: as §1

Structure (SMILES)	IC50 (HCT-8) [µM]	IC50 (A2780) [µM]	IC50 (Bel-7402) [µM]
CC(=O)O[C@H]1C(=O)[C@@]2(C)[C@H]([C@H](OC(=O)c3ccccc3)[C@]3(O)C[C@H](OC(=O)[C@H](O)[C@@H](NC(=O)c4ccccc4)c4ccccc4)C(C)=C1C3(C)C)[C@]1(OC(C)=O)CO[C@@H]1C[C@@H]2O [PACLITAXEL]	0.67	0.65	1.8
COc1cc2c3cc1Oc1cc(ccc1O)C[C@@H]1c4c(cc(OC)c5c4Oc4ccc(cc4CO5)C[C@H]3N(C)CC2)CCN1C [RACEMOSIDINE A]	2.8	6.7	6.09
COc1cc2c3cc1Oc1cc(ccc1O)C[C@H]1c4c(cc(OC)c(OC)c4Oc4ccc(cc4)C[C@H]3N(C)CC2)CCN1C [RACEMOSIDINE B]	9.72	> 10	4.62
COc1ccc2cc1Oc1cc3c(cc1OC)CCN(C)[C@@H]3Cc1ccc(cc1)Oc1c(OC)c(O)cc3c1[C@H](C2)N(C)CC3 [RACEMOSIDINE C]	6.04	> 10	7.53
COc1cc2c3cc1Oc1c(O)c(OC)cc4ccnc(c14)Cc1ccc(cc1)Oc1cc(ccc1O)C[C@H]3N(C)CC2 [RACEMOSININE B]	> 10	> 10	> 10
COc1cc2c3cc1Oc1c(O)c(OC)cc4ccnc(c14)Cc1ccc(cc1)Oc1cc(ccc1O)C[C@H]3[N+](C)([O-])CC2 (stereo partly drawn) [RACEMOSININE C]	> 10	> 10	> 10
